Calls of active or inactive are those of the source.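 Rule for the calls, unless noted: active = growth inhibition above 25% in both replicates, a cutoff set 3 SD above the mean; inconclusive = above 25% in only one replicate; inactive = the rest.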

A short description of the first test: OD615 S. cerevisiae growth inhibition, permissive medium, pilot counter-assay, permissive growth control for S. cerevisiae lifespan shortening project (AID 705). The following applies: OD615, 24 h, at 10 µM, active compounds read high. The procedure, abridged:
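System: Engineered DeaD yeast | Buffer or medium: SC raffinose/galactose permissive medium | Incubation: Cells pre-grown 4 h, then 24 h compound exposure, 30 °C humidified | Measured by: Absorbance (optical density) at 615 nm | Read-out: Reduction in yeast growth (OD615)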
Take `Cc1noc(C)c1S(=O)(=O)N1CCC(C(=O)N2CCC(N3CCCCC3)CC2)CC1`: the growth inhibition was -7.79% (inactive).
Same read-out and setting: the same measure for `COc1ccc(CNc2nc3c(c(=O)[nH]c(=O)n3C)n2Cc2ccccc2C)cc1`: -14.8% (inactive); for `Cc1ccc(-c2nc(-c3ccccc3)no2)c(Cl)c1`: -6.6% (inactive); for `Cc1nnc(Sc2nc3c(c(=O)[nH]c(=O)n3C)n2Cc2ccccc2Cl)s1`: -9.12% (inactive).
As to `COc1ccc(N2C(=O)CC(c3ccc(OC(C)C)cc3)C2=O)cc1` (stereo not drawn), the growth inhibition is -5.08% (inactive).
Same read-out and setting: for `Cc1ccc(-n2nnc3c(=O)n(CC(=O)OCc4ccccc4)cnc32)cc1` the value was -3.74% (inactive); for `Cc1cc(Oc2ccccc2)nc2ccc(O)cc12`, -1.63% (inactive).
The same measure, in the same setting: for `Cc1ccc(C(=O)N2CCN(c3ccccc3)CC2)cc1C` the value was 3.37% (inactive).
`CC(=O)N1CCN(CCN=CC2=C(O)CC(c3cccs3)CC2=O)CC1` (stereo not drawn): the growth inhibition was -6.7% (inactive).
The same measure, in the same setting: the same measure for `Cc1cc(C)cc(OCCCCCNCCO)c1`: -8.19% (inactive); for `Cc1ccnc(SCCn2c(N3CCC(C)CC3)nc3c2c(=O)[nH]c(=O)n3C)n1`: -10.1% (inactive).
As for `CN(CCCNC(=O)C1CCC(=O)N1Cc1ccc(F)cc1)c1ccccc1` (stereo not drawn), the growth inhibition was 4.99% (inactive).
As for `COC(=O)Nc1c(C(=O)OC)cc(OC)c(OC)c1OC`, the growth inhibition is -3.62% (inactive).
With `CCCn1c(C(C)NC(C)=O)nc2ccccc21` (stereo not drawn), the growth inhibition was -10.3% (inactive).
On the same count and under the same terms, for `CCC1CCCCN1Cc1ccc(OC)c(OC)c1` (stereo not drawn) the value was -7.04% (inactive); for `CCOC(=O)N1CCN(CC(=O)Nc2ccc(C)cc2)CC1`, -4.43% (inactive); for `Cc1cccc(Cn2c(SCCN3CCOCC3)nc3c2c(=O)n(C)c(=O)n3C)c1`, 1.68% (inactive).
As for `COc1cccc(C(c2sc3ncnn3c2O)N2CCN(C(=O)c3ccco3)CC2)c1` (stereo not drawn), the growth inhibition was -11.1% (inactive).
Same read-out and setting: the same measure for `CCN1CCN(C(=O)C2CCN(Cc3nc(-c4ccc(Cl)cc4)oc3C)CC2)CC1`: -10.7% (inactive); for `CCOC(=O)CC1C(=O)NCCN1Cc1cccc(OC)c1` (stereo not drawn): -12.5% (inactive); for `COc1cccc(-c2nc3cc(C)ccc3o2)c1`: -5.93% (inactive).
For `COCCSc1nc2c(c(=O)[nH]c(=O)n2C)n1CCC(C)C`, the growth inhibition is -19.7% (inactive).
On to `O=C(CCCN1C(=O)CSc2ncccc21)N1CCN(Cc2ccccc2)CC1`, for which the growth inhibition was -1.92% (inactive).
On the same count and under the same terms, for `Cc1cc(C)n(C(=O)CCN2C(=O)c3ccccc3C2=O)n1` the value was -14.3% (inactive); for `CCCC(=O)c1ccc(N2CCCCCC2)c(F)c1`, -13.2% (inactive); for `O=C(Nc1c(C(=O)O)oc2ccc(Br)cc12)c1ccccc1`, -34% (inactive).
The same measure, in the same setting: for `CCC(=O)Nc1sc2c(c1C(N)=O)CCN(C(C)=O)C2` the value was -12.9% (inactive); for `CS(=O)(=O)c1ccc(N)cc1`, -13.1% (inactive).
The same measure, in the same setting: the same measure for `O=C1CC(c2cccnc2)c2cc3c(cc2N1)OCCO3` (stereo not drawn): 2.41% (inactive); for `COCCNC(=O)Cn1ncc2ccsc2c1=O`: -1.34% (inactive); for `COc1cc(NC(=O)C2CCCN2S(=O)(=O)c2ccc3c(c2)CCC(=O)N3)cc(OC)c1` (stereo not drawn): -15.3% (inactive).
With `CC(C)n1c(SCc2ccccc2F)nc2c1c(=O)n(C)c(=O)n2C`, the growth inhibition is -11.3% (inactive).
The same measure, in the same setting: for `CCOC(=O)c1c(C)oc2ccc(OC(=O)N3CCOCC3)cc12` the value was -16.1% (inactive); for `CCOC(=O)/C(C#N)=C1/C=Nc2ccccc2N1`, -4.26% (inactive).
As for `CNS(=O)(=O)c1ccc(Oc2ccc(S(=O)(=O)NC)cc2)cc1`, the growth inhibition was 2.02% (inactive).
The same measure, in the same setting: for `O=C(O)CN1C(=O)C2C3C=CC(C3)C2C1=O` (stereo not drawn) the value was -14.3% (inactive); for `Cc1cc(C)c(NC(=O)c2ccc(S(=O)(=O)N3CCOCC3)cc2)c(C)c1`, -9.41% (inactive).
`CC1=C(C(=O)N2CCOCC2)C(c2cccs2)NC(=O)N1` (stereo not drawn): the growth inhibition is 1.45% (inactive).
On the same count and under the same terms, the same measure for `Cc1ccc(OCC(=O)NCc2ccccn2)c(Br)c1`: 2.21% (inactive).

A further test in a line: Restrictive medium S. cerevisiae growth inhibition, OD615, pilot screen of yeast lifespan reduction project, restrictive growth control (AID 706;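 active = growth inhibition above a set limit, 3 SD over mean compound inhibition, in both replicates, cut at about 43% in these data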;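 note: modified DeaD lifespan yeast strain shifted to restrictive glucose medium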). The note with it: OD615, 48 h, at 10 µM, active compounds read high. The method in brief:
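Material: modified S. cerevisiae; Medium: glucose-based CSMM-D restrictive medium; Compound dosing: one concentration, 10 µM final, 0.25% DMSO; Incubation: 48 h compound exposure at 30 °C; Measured by: OD615.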
`Cc1noc(C)c1S(=O)(=O)N1CCC(C(=O)N2CCC(N3CCCCC3)CC2)CC1`: the growth inhibition is 2.65% (inactive).
Still for that read-out and setting: for `COc1ccc(CNc2nc3c(c(=O)[nH]c(=O)n3C)n2Cc2ccccc2C)cc1` the value was -13.7% (inactive); for `Cc1ccc(-c2nc(-c3ccccc3)no2)c(Cl)c1`, -11.1% (inactive).
On the same count and under the same terms, the same measure for `Cc1nnc(Sc2nc3c(c(=O)[nH]c(=O)n3C)n2Cc2ccccc2Cl)s1`: -9.02% (inactive).
As for `COc1ccc(N2C(=O)CC(c3ccc(OC(C)C)cc3)C2=O)cc1` (stereo not drawn), the growth inhibition is -8.6% (inactive).
As to `Cc1ccc(-n2nnc3c(=O)n(CC(=O)OCc4ccccc4)cnc32)cc1`, the growth inhibition is -5.4% (inactive).
In the case of `Cc1cc(Oc2ccccc2)nc2ccc(O)cc12`, the growth inhibition was 3.26% (inactive).
Regarding `Cc1ccc(C(=O)N2CCN(c3ccccc3)CC2)cc1C`, the growth inhibition is 8.08% (inactive).
Same read-out and setting: the same measure for `CC(=O)N1CCN(CCN=CC2=C(O)CC(c3cccs3)CC2=O)CC1` (stereo not drawn): -2.31% (inactive); for `Cc1cc(C)cc(OCCCCCNCCO)c1`: -14.7% (inactive); for `Cc1ccnc(SCCn2c(N3CCC(C)CC3)nc3c2c(=O)[nH]c(=O)n3C)n1`: -6.83% (inactive).
As to `CN(CCCNC(=O)C1CCC(=O)N1Cc1ccc(F)cc1)c1ccccc1` (stereo not drawn), the growth inhibition was -8.76% (inactive).
Still for that read-out and setting: for `COC(=O)Nc1c(C(=O)OC)cc(OC)c(OC)c1OC` the value was -6.57% (inactive); for `CCCn1c(C(C)NC(C)=O)nc2ccccc21` (stereo not drawn), -16.9% (inactive).
Still for that read-out and setting: the same measure for `CCC1CCCCN1Cc1ccc(OC)c(OC)c1` (stereo not drawn): -8.04% (inactive).
On to `CCOC(=O)N1CCN(CC(=O)Nc2ccc(C)cc2)CC1`, for which the growth inhibition was 4.79% (inactive).
As for `Cc1cccc(Cn2c(SCCN3CCOCC3)nc3c2c(=O)n(C)c(=O)n3C)c1`, the growth inhibition is 1.63% (inactive).
Still for that read-out and setting: the same measure for `COc1cccc(C(c2sc3ncnn3c2O)N2CCN(C(=O)c3ccco3)CC2)c1` (stereo not drawn): -5.93% (inactive).
As for `CCN1CCN(C(=O)C2CCN(Cc3nc(-c4ccc(Cl)cc4)oc3C)CC2)CC1`, the growth inhibition was -25% (inactive).
Same read-out and setting: for `CCOC(=O)CC1C(=O)NCCN1Cc1cccc(OC)c1` (stereo not drawn) the value was -6.96% (inactive); for `COc1cccc(-c2nc3cc(C)ccc3o2)c1`, 0.415% (inactive); for `COCCSc1nc2c(c(=O)[nH]c(=O)n2C)n1CCC(C)C`, -18.9% (inactive).
On the same count and under the same terms, the same measure for `O=C(CCCN1C(=O)CSc2ncccc21)N1CCN(Cc2ccccc2)CC1`: -2.68% (inactive); for `Cc1cc(C)n(C(=O)CCN2C(=O)c3ccccc3C2=O)n1`: 5.39% (inactive).
Still for that read-out and setting: for `CCCC(=O)c1ccc(N2CCCCCC2)c(F)c1` the value was -2.93% (inactive).
As to `O=C(Nc1c(C(=O)O)oc2ccc(Br)cc12)c1ccccc1`, the growth inhibition is 2.99% (inactive).
For the molecule `CCC(=O)Nc1sc2c(c1C(N)=O)CCN(C(C)=O)C2`, the growth inhibition is -19.6% (inactive).
On the same count and under the same terms, the same measure for `CS(=O)(=O)c1ccc(N)cc1`: -8.62% (inactive); for `O=C1CC(c2cccnc2)c2cc3c(cc2N1)OCCO3` (stereo not drawn): -0.935% (inactive).
Still for that read-out and setting: for `COCCNC(=O)Cn1ncc2ccsc2c1=O` the value was 5.16% (inactive); for `COc1cc(NC(=O)C2CCCN2S(=O)(=O)c2ccc3c(c2)CCC(=O)N3)cc(OC)c1` (stereo not drawn), -5.1% (inactive).
Still for that read-out and setting: for `CC(C)n1c(SCc2ccccc2F)nc2c1c(=O)n(C)c(=O)n2C` the value was -1.82% (inactive); for `CCOC(=O)c1c(C)oc2ccc(OC(=O)N3CCOCC3)cc12`, 0.815% (inactive); for `CCOC(=O)/C(C#N)=C1/C=Nc2ccccc2N1`, -1.09% (inactive).
On to `CNS(=O)(=O)c1ccc(Oc2ccc(S(=O)(=O)NC)cc2)cc1`, for which the growth inhibition was 2.91% (inactive).
On to `O=C(O)CN1C(=O)C2C3C=CC(C3)C2C1=O` (stereo not drawn), for which the growth inhibition was -14.5% (inactive).
The same measure, in the same setting: the same measure for `Cc1cc(C)c(NC(=O)c2ccc(S(=O)(=O)N3CCOCC3)cc2)c(C)c1`: -8.03% (inactive); for `CC1=C(C(=O)N2CCOCC2)C(c2cccs2)NC(=O)N1` (stereo not drawn): -1.81% (inactive); for `Cc1ccc(OCC(=O)NCc2ccccn2)c(Br)c1`: -9.19% (inactive).

The record behind these values is PubChem BioAssay.
